Bioassay records (PubChem BioAssay)
Sampled rows, rich in hits. Any-hit rate of the full collection: about 3.5%.
rRNA inh HTS: inhibitors of bacterial rRNA selective over humanized ribosomes; E. coli WT GFP vs humanized-ribosome RFP mutants, fluorescence, 24 h; stronger effect = lower value; DMSO median 0, no signal -100; GFP signal change (wild-type ribosome), % (no concentration beside the values); 350,000 compounds, 1.6% hits; AID 720706;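 active = significant combined selectivity score with lowered wild-type GFP, culture density cut under 30%, mutant RFP and density less affected; inactive = any of these conditions unmet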
PGC1a acetyl inh: PGC1a acetylation modulation, inhibitor mode; U2OS PGC1a acetylation, AlphaScreen anti-acetyl-lysine; with virally co-expressed GCN5 acetyltransferase; inhibition, % at 15.6 µM; 350,000 compounds, 0.17% hits; AID 651687;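 active = every replicate shows inhibition of at least 40%; inconclusive = mean inhibition at least 40% but some replicate below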;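 note: 0% = neutral control wells and 100% = positive control wells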
PglD DTNB: blocks C. jejuni PglD acetyltransferase activity | 360,000 compounds, 0.098% hits | inhibition, % at 12.5 µM | purified PglD enzyme, DTNB colorimetric CoA detection; in the data active = inhibition above about 16%, passing the limit was not always enough; inconclusive = no clear call, values can overlap the other calls
Env fusion inh: inhibitors of HIV Env-mediated cell fusion; HeLa-JRFL Env/CEM21 cell fusion, luciferase; inhibition, % at 12.3 µM; 360,000 compounds, 1.1% hits; AID 651610;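 active = mean replicate inhibition score of at least 50 and every replicate individually at or above 50; inconclusive = only one of the two criteria met; inactive = mean below 50 and not all replicates reaching 50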;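 note: 0% = plate neutral controls and 100% = maraviroc near 300 nM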
DENV2 CPE rescue: inhibitors of DENV2 cytopathic effect; DENV2-infected cells, cytopathic effect rescue, plate reader; CPE inhibition, % at 9.99 µM; 350,000 compounds, 1.7% hits; AID 651640; in the data active = CPE inhibition above about 20%, passing the limit was not always enough; inconclusive = no clear call, values can overlap the other calls; tested in BHK-21 cells;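 note: 0% = median of neutral control wells and 100% = median of positive control wells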
FN deposit inh: fibronectin deposition inhibition; AH1F fibroblasts, Alexa488-fibronectin deposition fluorescence, overnight; 350,000 compounds, 0.086% hits; inhibition, % at 12.6 µM; AID 743247;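 active = mean inhibition across replicates of 30% or more, regardless of how many single replicates reach that level; inconclusive = mean under 30% yet at least half of replicates reach 30%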;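 note: positive control wells lacked labelled fibronectin entirely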
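Material: AH1F fibroblast monolayer depositing Alexa488-labelled fibronectin into matrix / Amount: 10000 AH1F cells per well / Signal: fluorescence 485/525 nm / Medium: DMEM, 2% serum / Compound: single dose, pinned / Incubation: 1 h cell adhesion before compound, then overnight fibronectin incubation / Reagent: Alexa488-FN, 24 nM final / Read-out: inhibition of fibronectin deposition signal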
Starred values were filed as active, the others as inactive; ? = inconclusive; . = not tested or not shown; [ ] = dose if it differs, or a comment.

SMILES	rRNA inh HTS	PGC1a acetyl inh	PglD DTNB	Env fusion inh	DENV2 CPE rescue	FN deposit inh
CCOc1ccc(-n2c(SCC(N)=O)nnc2-c2cccnc2)cc1	3	.	.	7	23*	7
O=C(C[C@@H]1CC[C@@H]2[C@H](COC[C@H](O)CN2C(=O)c2cnccn2)O1)NCc1ccc(F)cc1	7	13	-2	2[16.7 µM]	.	9
Cc1ccccc1S(=O)(=O)N[C@@H]1CC[C@H](CCNS(=O)(=O)c2cccc(F)c2)O[C@H]1CO	-4	3	1	-2[16.7 µM]	-4	-3
Cc1ccccc1-c1ccc([C@@H]2[C@@H](CO)N3C(=O)CN(C(=O)Cc4ccccn4)C[C@@H]23)cc1	3	13	.	.	-6	.
Cc1ccc(-c2nc(C#N)c(NCC3CCCO3)o2)cc1 (centres undefined)	-24*	-2	.	-26	3	.
COCC(=O)N1CCCCN2[C@H](CO)[C@H](c3ccc(C#Cc4ccc(OC)cc4)cc3)[C@@H]2C1	5	1	11	.	39*	.
COc1ccc(C#Cc2ccc([C@@H]3[C@H](CO)N4CCCCN(C(=O)Nc5ccccc5)C[C@@H]34)cc2)cc1	-60	-78	0	.	34*	.
Cc1ccc(S(=O)(=O)N(C)C[C@@H]2OCCCC[C@H](C)Oc3ccc(NC(=O)Nc4ccc(C(F)(F)F)cc4)cc3C(=O)N([C@H](C)CO)C[C@H]2C)cc1	-4	-5	0	45[16.7 µM]	8	0
C[C@H](CO)N1C[C@H](C)[C@H](CN(C)C(=O)Nc2ccccc2F)Oc2ncc(C#CCN(C)C)cc2C1=O	3	3	.	.	72*	.
Cc1cccc(S(=O)(=O)N2CCCCN3[C@@H](CO)[C@H](c4ccc(C#CC(C)C)cc4)[C@@H]3C2)c1	-42*	3	7	.	-9	.
C[C@H](CO)N1C[C@H](C)[C@@H](CN(C)Cc2ccc(Oc3ccccc3)cc2)Oc2ccc(NC(=O)NC3CCCCC3)cc2C1=O	11	-8	4	.	?	.
COC(=S)Nc1cccc(C(F)(F)F)c1	14	-14	4	-15	-10	-8
Cc1cccc(C)c1NC(=O)N1CCN(c2nc3ccccc3s2)CC1	.	0	2	72*	.	3
COC(=O)C1=CN(Cc2ccc(OC)cc2)C=C(C(=O)OC)C1c1cc(OC)c(OC)c(OC)c1	.	-17	3	.	.	.
O=[N+]([O-])c1ccc(NC(c2ccccc2)c2ccc3cccnc3c2O)cc1 (centres undefined)	.	4	-1	62*	5	9
N#CC1=C(Nc2ccccc2Cl)SC(c2ccccc2O)NC1=O (centres undefined)	-27*	.	4	-17	13	2
COCC(=O)N(C)C[C@@H]1Oc2ncc(C3=CCCC3)cc2C(=O)N([C@@H](C)CO)C[C@@H]1C	2	1	-2	-1[16.7 µM]	-3	.
CO[C@H]1CN(C)C(=O)c2cc(NC(=O)c3nc4ccccc4s3)ccc2OC[C@H](C)NC[C@H]1C	-12	-2	-5	.	16	-3
O=C(COC(=O)c1ccc(NC(=O)C2CC=CCC2C(=O)O)cc1)c1ccccc1 (centres undefined)	-11	4	6	-9	68*	4
CCCNC(=O)C[C@H]1C[C@H]2c3cc(NC(=O)Cc4ccncc4)ccc3O[C@H]2[C@H](CO)O1	1	-2	-5	88*[16.7 µM]	1	8
CCOC(=O)C1CCCN(Cc2cccc(Oc3ccccc3)c2)C1 (centres undefined)	-24	0	-6	16	3	-6
CCCC#Cc1ccc2c(c1)O[C@H](CN(C)CC1CC1)[C@H](C)CN([C@@H](C)CO)S2(=O)=O	3	-13	1	-12[16.7 µM]	1	.
C=CCn1c(-c2cccc(OC)c2OC)n[nH]c1=S	22	40	-3	3	-6	-6
O=C(Nc1ccccc1F)N[C@@H]1C=C[C@@H](CC(=O)N2CCCCC2)O[C@@H]1CO	2	5	-1	7[16.7 µM]	7	2
